# Data reported in publication PMC3556220 (Biochimica et biophysica acta, 2012).
# Experiments:
# BON cells [1] = conditions: cited from earlier work; for induction of apoptosis: BON cells
# non-endocrine tumors = conditions: cited from earlier work
# QGP-1 cells = assay: [^3H]-Thymidine uptake, QGP-1 cell growth; format: cell-based, human; conditions: n = 6; for stimulation of cell growth, [^3H]-Thymidine incorporation: 24 h, serum-free medium, EGFR-dependent
# Outline: (§1)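 Plating: BON 1.5 × 10^5/well in DMEM/F12K; QGP-1 4 × 10^4/well in RPMI; both with 10% FBS. After 24 h, cells were serum-starved 24 h, then exposed 24 h to peptides/hormones with or without EGFR inhibitor at 1 µM. [3H]-thymidine was present for the final 6 h. Cells were washed in ice-cold PBS, precipitated in 5% TCA (30 min, 4 °C), dissolved in 0.5 N NaOH/0.5% SDS and scintillation-counted. Mean ± SEM, 6 experiments.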
# [2] = test system: EGFR (Y^1068 phosphorylation); assay: Western blot of EGFR Tyr^1068 phosphorylation in BON cells; format: cell-based, human; conditions: for inhibition of NT-stimulated EGFR Y^1068 phosphorylation by antioxidant: NAC or Tiron pre-treatment (one range for both); for inhibition of Bn-analogue-stimulated EGFR Y^1068 phosphorylation by antioxidant: NAC or Tiron pre-treatment; for stimulation of Y^1068 EGFR phosphorylation: Western blot, densitometry
# Outline: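 BON cells were stimulated with EGF 16 nM or peptides 1 µM for 30 min or over time courses; inhibitor sets used 1 h stimulation. Lysis was in pH 7.5 Triton/deoxycholate buffer with orthovanadate. Equal protein ran on 4–20% SDS-PAGE onto nitrocellulose. Probes: anti-phospho-EGFR Tyr1068 (1:1000, overnight 4 °C), tubulin loading control, HRP secondary, chemiluminescence on film, band densitometry. Mean ± SEM, 3–4 experiments.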
# BON cells [3] = assay: MTT assay of BON cell growth; format: cell-based, human; conditions: for stimulation of BON cell growth, MTT assay: 24 h incubation, serum-free medium, read at 595 nm, mean of 6 experiments
# Outline: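 BON cells (5 × 10^3/well) were grown 24 h in DMEM/F12K + 10% FBS, washed with PBS, then exposed 24 h to peptides/hormones in serum-free DMEM/F12K, with or without EGFR inhibitor at 1 μM. MTT (1.2 mM final) was present for the last 3 h. Formazan was dissolved in 0.04 N HCl/isopropanol for 5 min at RT and absorbance read at 595 nm. Mean ± SEM, 6 experiments.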
# [4] = test system: progressive metastatic NETs; conditions: phase II trial, patients with progressive metastatic NETs; cited from earlier work
# KRJ-I cells = conditions: cited from earlier work
# NCH720 cells = conditions: broncho-pulmonary NET cell line; cited from earlier work
# BON cells [5] = assay: [^3H]-Thymidine uptake, BON cell growth; format: cell-based, human; conditions: 24 h incubation, serum-free medium, mean of 6 experiments
# Outline: as §1
# HNSCC = conditions: cited from earlier work; for cell proliferation: HNSCC
# [6] = test system: non-small-cancer lung cells / lung cancer; conditions: cited from earlier work
# [7] = test system: rat insulinoma cell lines; conditions: cited from earlier work
# BON cells [8] = assay: BON cell growth, galanin and CCK/gastrin; format: cell-based, human; conditions: data not shown
# Outline: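 BON cells are grown in DMEM/F12K with 10% FBS, then washed and serum-starved, and test compound is added for 24 h. For the MTT read-out, 5×10^3 cells/well get 1.2 mM MTT (final) for the last 3 h, are lysed in 0.04N HCl/isopropanol, and are read at 595 nm. For thymidine uptake, 1.5×10^5 cells/well are starved 24 h and pulsed with [3H]-thymidine for the final 6 h. Samples are TCA-precipitated, solubilised in NaOH/SDS, and scintillation-counted.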
# prostate cancer cells = conditions: cited from earlier work
# [9] = test system: pancreatic adenocarcinoma cells; conditions: cited from earlier work
compound,measurement,setting,value
COc1cc2ncnc(Nc3cccc(Cl)c3)c2cc1OC [AG1478],induction of apoptosis,BON cells [1],induces apoptosis
same,BON cell basal proliferation,BON cells [1],completely blocks BON cell basal proliferation
same,inhibition of cell growth stimulated by various GI hormones/neurotransmitters,non-endocrine tumors,able to inhibit cell growth
same,inhibition of the increase of cell growth induced by the GI hormones,"QGP-1 cells; AG1478 1 μM pre-treatment, [^3H]-Thymidine uptake",blocked the increase of cell growth
same,inhibition of Bn-analogue-stimulated Y^1068 EGFR phosphorylation,"[2]; AG1478 1 μM, stimulant Bn-analogue, 30 min, n = 4",inhibited completely
same,inhibition of EGF-stimulated Y^1068 EGFR phosphorylation,"[2]; AG1478 1 μM, stimulant EGF, 30 min, n = 4",88%
same,inhibition of NT-stimulated Y^1068 EGFR phosphorylation,"[2]; AG1478 1 μM, stimulant NT, 30 min, n = 4",inhibited completely
same,"inhibition of growth stimulated by each GI hormone, EGF or TGFα, MTT assay","BON cells [3]; BON cells, AG1478 1 μM pre-treatment, 24 h, n = 6",completely inhibited
CN(C)CCCn1cc(C2=C(c3c[nH]c4ccccc34)C(=O)NC2=O)c2ccccc21 [GF 109203X],inhibition of NT-stimulated EGFR Y^1068 phosphorylation by PKC inhibitor,"[2]; GF 109203X pre-treatment, NT 1 μM, 1 h, n = 3",77%
CNC(=O)[C@H](Cc1c[nH]c2ccccc12)NC(=O)[C@@H](CC(=O)NO)CC(C)C [GM 6001],reduction of Bn-analogue-stimulated EGFR Y^1068 phosphorylation by MMP inhibitor,"[2]; GM 6001 pre-treatment, Bn-analogue 1 μM, 1 h, n = 3",75%
same,reduction of NT-stimulated EGFR Y^1068 phosphorylation by MMP inhibitor,"[2]; GM 6001 pre-treatment, NT 1 μM, 1 h, n = 3",60%
COc1cc2ncnc(Nc3ccc(F)c(Cl)c3)c2cc1OCCCN1CCOCC1 [Gefitinib],induction of apoptosis,BON cells [1],induces apoptosis
same,BON cell basal proliferation,BON cells [1],completely blocks BON cell basal proliferation
same,tumor stabilization,[4],stabilization of the tumors
CC(=O)N[C@@H](CS)C(=O)O [N-acetylcysteine],inhibition of NT-stimulated EGFR Y^1068 phosphorylation by antioxidant,"[2]; NT 1 μM, 1 h, n = 3",37–45%
same,inhibition of Bn-analogue-stimulated EGFR Y^1068 phosphorylation by antioxidant,"[2]; Bn-analogue 1 μM, 1 h, n = 3",85%
COc1cc2ncnc(Nc3cccc(Br)c3)c2cc1OC [PD153035],inhibition of cell growth stimulated by various GI hormones/neurotransmitters,non-endocrine tumors,able to inhibit cell growth
Nc1ncnc2c1cnn2-c1ccccc1 [PP3],reduction of Bn-analogue-stimulated Y^1068 EGFR phosphorylation,"[2]; inhibitor 10 μM, Bn-analogue 1 μM, 1 h, n = 4","but not PP3, an inactive PP2 analogue"
same,reduction of NT-stimulated Y^1068 EGFR phosphorylation,"[2]; inhibitor 10 μM, NT 1 μM, 1 h, n = 4","but not PP3, an inactive PP2 analogue"
O=S(=O)(O)c1cc(O)c(O)c(S(=O)(=O)O)c1 [Tiron],inhibition of NT-stimulated EGFR Y^1068 phosphorylation by antioxidant,"[2]; NT 1 μM, 1 h, n = 3",37–45%
same,inhibition of Bn-analogue-stimulated EGFR Y^1068 phosphorylation by antioxidant,"[2]; Bn-analogue 1 μM, 1 h, n = 3",85%
NCCc1c[nH]c2ccc(O)cc12 [serotonin],cell proliferation of KRJ-I,KRJ-I cells,stimulates cell proliferation
same,cell proliferation,NCH720 cells,stimulates cell proliferation
"EGF: Human EGF (Recombinant, E. coli)",growth of BON cells,BON cells [1],can stimulate growth of both KRJ-I cells and BON cells
same,stimulation of BON cell proliferation (previous studies),BON cells [1]; previous studies,stimulates cell proliferation
same,"growth stimulated, [^3H]-Thymidine assessment",BON cells [5],32%
same,"stimulation of cell growth, [^3H]-Thymidine incorporation",QGP-1 cells,"able to stimulate BON cell growth, as well as in QGP-1 cells"
same,growth of KRJ-I cells,KRJ-I cells,can stimulate growth of both KRJ-I cells and BON cells
same,stimulation of Y^1068 EGFR phosphorylation,"[2]; 16 nM, 30 min, n = 4",significantly stimulated
same,peak time of Y^1068 EGFR tyrosine phosphorylation,[2]; EGF,2 min
same,t1/2 of Y^1068 EGFR phosphorylation,"[2]; EGF 16 nM, n = 4",3 min
same,"stimulation of BON cell growth, MTT assay",BON cells [3],30%
NMB: stimulates cell proliferation in non-small-cancer lung cells,cell proliferation,HNSCC,stimulate cell proliferation
same,cell proliferation,[6],stimulate cell proliferation
"TGFα: TGFα, BioVision","growth stimulated, [^3H]-Thymidine assessment",BON cells [5],42%
same,"stimulation of cell growth, [^3H]-Thymidine incorporation",QGP-1 cells,stimulated cell growth
same,growth of KRJ-I cells,KRJ-I cells,increase cell growth
same,stimulation of Y^1068 EGFR phosphorylation,"[2]; 3.6 nM, 30 min, n = 4",significantly stimulated
same,"stimulation of BON cell growth, MTT assay",BON cells [3],40%
TGFβ,growth of KRJ-I cells,KRJ-I cells,increase cell growth
"[DTyr^6, β Ala^11, Phe^13, Nle^14]Bn (6–14) [Bn-analogue]","stimulation of cell growth, [^3H]-Thymidine incorporation",QGP-1 cells,stimulated cell growth
same,stimulation of Y^1068 EGFR phosphorylation,"[2]; 1 μM, 30 min, n = 4",significantly stimulated
same,"maximal increase of EGFR Y^1068 phosphorylation, dose-response","[2]; 1 μM, n = 4",2.4 fold
same,peak time of Y^1068 EGFR tyrosine phosphorylation,[2]; Bn-analogue or NT,60 min
same,increase of EGFR phosphorylation at 62 min,"[2]; time course, 1 μM, 62 min (NT data not shown), n = 4",3.4 fold
bombesin,cell proliferation,HNSCC,stimulate cell proliferation
same,cell proliferation,[6],stimulate cell proliferation
"bradykinin (RPPGFSPFR; Bradykinin; UniProt P01042 381-389, looked up)",growth of HNSCC,HNSCC; through its B2 receptor,stimulates growth of HNSCC
same,"stimulation of cell growth, [^3H]-Thymidine incorporation",QGP-1 cells,"able to stimulate BON cell growth, as well as in QGP-1 cells"
same,stimulation of Y^1068 EGFR phosphorylation,"[2]; 1 μM, 30 min, n = 4",significantly stimulated
"epiregulin: epiregulin, an EGFR ligand",cell growth,[7],stimulates cell growth
"galanin (GWTLNSAGYLLGPHAVGNHRSFSDKNGLTS; Galanin; UniProt P22466 33-62, looked up)",effect on cell growth,BON cells [8],did not exert any effect on cell growth
neurotensin [NT],cell growth,prostate cancer cells,stimulate cell growth
same,"stimulation of cell growth, [^3H]-Thymidine incorporation",QGP-1 cells,stimulated cell growth
same,stimulation of Y^1068 EGFR phosphorylation,"[2]; 1 μM, 30 min, n = 4",significantly stimulated
same,"maximal increase of EGFR Y^1068 phosphorylation, dose-response","[2]; 1 μM, n = 4",2.6 fold
same,peak time of Y^1068 EGFR tyrosine phosphorylation,[2]; Bn-analogue or NT,60 min
same,cell growth,[9],stimulate cell growth
